In ChEMBL document CHEMBL4028879, “Structure-Activity Relationship Studies of Pyrimido[5,4-b]indoles as Selective Toll-Like Receptor 4 Ligands” (J Med Chem, 2017):
Activity calls are given as the source filed them. No cut-off for these calls is given here.

Tested on: Mus musculus
Test: Immunostimulatory activity in wild type C57BL/6 mouse assessed as induction of keratinocyte chemo-attractant levels in serum at 20 nmol, iv measured at 3 hrs post dose by Luminex beads assay
Type: functional, organism-based
Details: not given
Summary of the method: (§1)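 Seven- to nine-week-old wild-type C57BL/6 mice (n = 6) injected iv with 20 nmol/animal in 0.1% DMSO in saline. Sera collected 3 h after injection; IL-6, IP-10 and KC quantified by Luminex bead assay, detection limit 2.56 pg/mL. Kruskal–Wallis test with Dunn's post hoc test.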

SMILES | Activity
Cn1c2c(c3nc(SCC(=O)NC4CCCCC4)n(-c4ccccc4)c(=O)c31)CCCCC2 | Active
Cn1c2ccc(-c3ccccc3)cc2c2nc(SCC(=O)NC3CCCCC3)n(-c3ccccc3)c(=O)c21 | Active
Cn1c2ccccc2c2nc(SCC(=O)NC3CCCCC3)n(-c3ccccc3)c(=O)c21 | Active

Molecular target: T1, Toll-like receptor 4 (Homo sapiens, UniProt O00206)
Test: Agonist activity at human TLR4 expressed in HEK293 blue cells assessed as induction of NF-kappaB activation-mediated SEAP production by measuring AUC after 20 to 24 hrs by colorimetric assay relative to N-cyclohexyl-2-(5-methyl-4-oxo-3-phenyl-4,5-dihydro-3H-pyrimido[5,4-b]indol-2-ylthio)acetamide
Type: cell-based
Details: not given

T1 sequence (O00206 whole entry): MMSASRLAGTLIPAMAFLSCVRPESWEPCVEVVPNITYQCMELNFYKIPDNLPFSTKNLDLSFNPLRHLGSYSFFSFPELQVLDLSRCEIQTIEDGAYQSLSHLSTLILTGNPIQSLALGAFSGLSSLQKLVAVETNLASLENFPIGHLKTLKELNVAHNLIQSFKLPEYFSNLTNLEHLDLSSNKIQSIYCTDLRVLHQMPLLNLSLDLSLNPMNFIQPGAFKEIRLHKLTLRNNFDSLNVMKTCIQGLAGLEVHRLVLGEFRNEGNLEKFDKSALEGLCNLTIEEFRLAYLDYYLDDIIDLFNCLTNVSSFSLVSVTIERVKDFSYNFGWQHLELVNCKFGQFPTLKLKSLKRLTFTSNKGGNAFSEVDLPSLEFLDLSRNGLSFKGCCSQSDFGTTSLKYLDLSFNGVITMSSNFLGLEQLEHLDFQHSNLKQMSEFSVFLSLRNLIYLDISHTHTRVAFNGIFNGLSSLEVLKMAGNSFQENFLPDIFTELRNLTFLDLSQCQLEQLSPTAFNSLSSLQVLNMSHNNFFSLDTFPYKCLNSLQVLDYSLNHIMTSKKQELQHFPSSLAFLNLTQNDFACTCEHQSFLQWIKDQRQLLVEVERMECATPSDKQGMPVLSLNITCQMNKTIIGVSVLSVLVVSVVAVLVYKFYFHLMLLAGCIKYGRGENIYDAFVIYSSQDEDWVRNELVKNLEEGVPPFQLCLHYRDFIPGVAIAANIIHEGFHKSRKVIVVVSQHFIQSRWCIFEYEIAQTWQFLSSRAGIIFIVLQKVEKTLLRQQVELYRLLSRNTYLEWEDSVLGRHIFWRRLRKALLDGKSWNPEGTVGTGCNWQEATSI

SMILES | Activity [%]
Cn1c2ccc(-c3ccc4ccccc4c3)cc2c2nc(SCC(=O)NC3CCCCC3)n(-c3ccccc3)c(=O)c21 | 1300
Cn1c2c(c3nc(SCC(=O)NC4CCCCC4)n(-c4ccccc4)c(=O)c31)CCCCC2 | 46
Cn1c2ccc(-c3ccccc3)cc2c2nc(SCC(=O)NC3CCCCC3)n(-c3ccccc3)c(=O)c21 | 1560

Tested on: Mus musculus
Test: Immunostimulatory activity in wild type C57BL/6 mouse assessed as induction of IP-10 levels in serum at 20 nmol, iv measured at 3 hrs post dose by Luminex beads assay
Type: functional, organism-based
Details: not given
Summary of the method: as §1

SMILES | Activity
Cn1c2c(c3nc(SCC(=O)NC4CCCCC4)n(-c4ccccc4)c(=O)c31)CCCCC2 | Active
Cn1c2ccc(-c3ccccc3)cc2c2nc(SCC(=O)NC3CCCCC3)n(-c3ccccc3)c(=O)c21 | Active
Cn1c2ccccc2c2nc(SCC(=O)NC3CCCCC3)n(-c3ccccc3)c(=O)c21 | Active

Molecular target: T2, Toll-like receptor 4 (Mus musculus) (UniProt Q9QUK6)
T2 sequence (whole entry): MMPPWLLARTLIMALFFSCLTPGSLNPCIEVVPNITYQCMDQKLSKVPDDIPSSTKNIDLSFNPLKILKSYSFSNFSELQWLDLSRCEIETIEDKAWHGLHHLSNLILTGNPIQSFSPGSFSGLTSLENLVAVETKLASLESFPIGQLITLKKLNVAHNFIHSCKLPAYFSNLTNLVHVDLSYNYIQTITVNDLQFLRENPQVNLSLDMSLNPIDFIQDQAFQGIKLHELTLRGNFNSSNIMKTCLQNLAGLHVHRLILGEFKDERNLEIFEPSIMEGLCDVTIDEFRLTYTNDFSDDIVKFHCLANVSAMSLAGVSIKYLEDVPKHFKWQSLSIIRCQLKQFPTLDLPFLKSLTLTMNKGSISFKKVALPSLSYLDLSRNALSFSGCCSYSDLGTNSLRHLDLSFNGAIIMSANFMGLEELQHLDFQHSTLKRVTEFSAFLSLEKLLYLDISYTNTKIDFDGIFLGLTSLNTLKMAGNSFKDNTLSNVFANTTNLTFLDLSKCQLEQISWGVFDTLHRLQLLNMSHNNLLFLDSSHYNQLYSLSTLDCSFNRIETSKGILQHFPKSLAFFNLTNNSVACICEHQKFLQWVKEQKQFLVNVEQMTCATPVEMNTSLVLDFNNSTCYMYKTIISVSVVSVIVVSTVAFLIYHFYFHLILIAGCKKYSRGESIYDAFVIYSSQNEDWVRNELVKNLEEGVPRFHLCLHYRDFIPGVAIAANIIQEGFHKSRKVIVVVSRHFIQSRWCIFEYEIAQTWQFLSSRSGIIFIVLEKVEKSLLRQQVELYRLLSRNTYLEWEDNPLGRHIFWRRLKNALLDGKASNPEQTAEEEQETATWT
Test: Agonist activity at TLR4 in C57BL/6 mouse primary BMDC assessed as induction of CCL5 release at 0.1 to 10 uM after 18 hrs by ELISA
Details: not given
Summary of the method: (§2)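 BMDC from C57BL/6 mice, 1 × 10⁵ cells/well in RPMI 1640 with 10% FBS and penicillin/streptomycin. Graded doses for 18 h at 37°C, 5% CO₂. IL-6 or CCL5 in supernatants measured by ELISA, detection limit 15 pg/mL. Positive control ultrapure LPS-EB 10 ng/mL. Significance by two-way ANOVA with Dunnett's post hoc test.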

SMILES | Activity
Cn1c2ccc(-c3ccc4ccccc4c3)cc2c2nc(SCC(=O)NC3CCCCC3)n(-c3ccccc3)c(=O)c21 | Active
Cn1c2c(c3nc(SCC(=O)NC4CCCCC4)n(-c4ccccc4)c(=O)c31)CCCCC2 | Active
Cn1c2ccc(-c3ccccc3)cc2c2nc(SCC(=O)NC3CCCCC3)n(-c3ccccc3)c(=O)c21 | Active
Cn1c2ccccc2c2nc(SCC(=O)NC3CCCCC3)n(-c3ccccc3)c(=O)c21 | Active

Molecular target: T2, Toll-like receptor 4 (Mus musculus)
Test: Agonist activity at mouse TLR4 expressed in HEK293 blue cells assessed as induction of NF-kappaB activation-mediated SEAP production by measuring AUC after 20 to 24 hrs by colorimetric assay relative to N-cyclohexyl-2-(5-methyl-4-oxo-3-phenyl-4,5-dihydro-3H-pyrimido[5,4-b]indol-2-ylthio)acetamide
Type: cell-based
Details: not given

SMILES | Activity [%]
Cn1c2ccc(-c3ccc4ccccc4c3)cc2c2nc(SCC(=O)NC3CCCCC3)n(-c3ccccc3)c(=O)c21 | 78
Cn1c2c(c3nc(SCC(=O)NC4CCCCC4)n(-c4ccccc4)c(=O)c31)CCCCC2 | 44
Cn1c2ccc(-c3ccccc3)cc2c2nc(SCC(=O)NC3CCCCC3)n(-c3ccccc3)c(=O)c21 | 223

Molecular target: T2, Toll-like receptor 4 (Mus musculus)
Test: Agonist activity at TLR4 in C57BL/6 mouse primary BMDC assessed as induction of IL-6 release at 5 uM after 18 hrs by ELISA relative to N-cyclohexyl-2-(5-methyl-4-oxo-3-phenyl-4,5-dihydro-3H-pyrimido[5,4-b]indol-2-ylthio)acetamide
Details: not given

SMILES | Activity [%]
Cn1c2ccc(-c3ccc4ccccc4c3)cc2c2nc(SCC(=O)NC3CCCCC3)n(-c3ccccc3)c(=O)c21 | 137
Cn1c2c(c3nc(SCC(=O)NC4CCCCC4)n(-c4ccccc4)c(=O)c31)CCCCC2 | 93
Cn1c2ccc(-c3ccccc3)cc2c2nc(SCC(=O)NC3CCCCC3)n(-c3ccccc3)c(=O)c21 | 123

Tested on: Mus musculus
Test: Immunostimulatory activity in wild type C57BL/6 mouse assessed as induction of IL-6 levels in serum at 20 nmol, iv measured at 3 hrs post dose by Luminex beads assay
Type: functional, organism-based
Details: not given
Summary of the method: as §1

SMILES | Activity
Cn1c2c(c3nc(SCC(=O)NC4CCCCC4)n(-c4ccccc4)c(=O)c31)CCCCC2 | Active
Cn1c2ccc(-c3ccccc3)cc2c2nc(SCC(=O)NC3CCCCC3)n(-c3ccccc3)c(=O)c21 | Active
Cn1c2ccccc2c2nc(SCC(=O)NC3CCCCC3)n(-c3ccccc3)c(=O)c21 | Active

Molecular target: T2, Toll-like receptor 4 (Mus musculus)
Test: Agonist activity at TLR4 in C57BL/6 mouse BMDC assessed as induction of IL-6 release at 0.1 to 10 uM after 18 hrs by ELISA
Details: not given
Summary of the method: as §2

SMILES | Activity
Cn1c2ccc(-c3ccc4ccccc4c3)cc2c2nc(SCC(=O)NC3CCCCC3)n(-c3ccccc3)c(=O)c21 | Active
Cn1c2c(c3nc(SCC(=O)NC4CCCCC4)n(-c4ccccc4)c(=O)c31)CCCCC2 | Active
Cn1c2ccc(-c3ccccc3)cc2c2nc(SCC(=O)NC3CCCCC3)n(-c3ccccc3)c(=O)c21 | Active
Cn1c2ccccc2c2nc(SCC(=O)NC3CCCCC3)n(-c3ccccc3)c(=O)c21 | Active

Tested on: not listed separately
Test: Cytotoxicity against C57BL/6 mouse primary BMDC assessed as cell viability at 5 uM after 18 hrs by MTT assay relative to control
Type: cell-based
Details: primary BMDC (bone marrow-derived dendritic cells), read-out: Activity

SMILES | viability at 18 h, 5 µM [%]
Cn1c2ccc(-c3ccc4ccccc4c3)cc2c2nc(SCC(=O)NC3CCCCC3)n(-c3ccccc3)c(=O)c21 | 84
Cn1c2c(c3nc(SCC(=O)NC4CCCCC4)n(-c4ccccc4)c(=O)c31)CCCCC2 | 95
Cn1c2ccc(-c3ccccc3)cc2c2nc(SCC(=O)NC3CCCCC3)n(-c3ccccc3)c(=O)c21 | 93
Cn1c2ccccc2c2nc(SCC(=O)NC3CCCCC3)n(-c3ccccc3)c(=O)c21 | 97 to 106

Molecular target: T1, Toll-like receptor 4
Test: Agonist activity at TLR4 in human PBMC assessed as induction of IL-8 release at 0.1 to 10 uM after 18 hrs by ELISA
Details: not given
Summary of the method: (§3)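 PBMC isolated from blood-bank buffy coats, 1 × 10⁶/mL, stimulated with graded compound doses for 18 h at 37°C, 5% CO₂. IL-6 and IL-8 in supernatants measured by ELISA. Data are mean ± SEM, representative of three independent experiments. Two-way ANOVA with Dunnett's post hoc test.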

SMILES | Activity
Cn1c2ccc(-c3ccc4ccccc4c3)cc2c2nc(SCC(=O)NC3CCCCC3)n(-c3ccccc3)c(=O)c21 | Active
Cn1c2ccc(-c3ccccc3)cc2c2nc(SCC(=O)NC3CCCCC3)n(-c3ccccc3)c(=O)c21 | Active
Cn1c2ccccc2c2nc(SCC(=O)NC3CCCCC3)n(-c3ccccc3)c(=O)c21 | Active

Tested on: HepG2
Test: Cytotoxicity against human HepG2 cells assessed as reduction in cell viability at 5 uM after 18 hrs by MTT assay
Type: cell-based
Details: hepg2, 18 h
Summary of the method: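 HepG2 cells, 1 × 10⁴/well, exposed overnight (18 h) to 5 μM compound. MTT 0.5 mg/mL then added for six or more hours, followed by lysis and absorbance reading. Mean ± SEM of representative data from three independent experiments.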

SMILES | Activity
Cn1c2ccc(-c3ccc4ccccc4c3)cc2c2nc(SCC(=O)NC3CCCCC3)n(-c3ccccc3)c(=O)c21 | Non-Toxic
Cn1c2c(c3nc(SCC(=O)NC4CCCCC4)n(-c4ccccc4)c(=O)c31)CCCCC2 | Non-Toxic
Cn1c2ccc(-c3ccccc3)cc2c2nc(SCC(=O)NC3CCCCC3)n(-c3ccccc3)c(=O)c21 | Non-Toxic
Cn1c2ccccc2c2nc(SCC(=O)NC3CCCCC3)n(-c3ccccc3)c(=O)c21 | Non-Toxic

Molecular target: T1, Toll-like receptor 4
Test: Agonist activity at TLR4 in human PBMC assessed as induction of IL-6 release at 0.1 to 10 uM after 18 hrs by ELISA
Details: not given
Summary of the method: as §3

SMILES | Activity
Cn1c2ccc(-c3ccc4ccccc4c3)cc2c2nc(SCC(=O)NC3CCCCC3)n(-c3ccccc3)c(=O)c21 | Active
Cn1c2ccc(-c3ccccc3)cc2c2nc(SCC(=O)NC3CCCCC3)n(-c3ccccc3)c(=O)c21 | Active
Cn1c2ccccc2c2nc(SCC(=O)NC3CCCCC3)n(-c3ccccc3)c(=O)c21 | Active

Molecular target: T1, Toll-like receptor 4
Test: Agonist activity at human TLR4 expressed in HEK293 blue cells assessed as induction of NF-kappaB activation-mediated SEAP production after 20 to 24 hrs by colorimetric assay
Type: cell-based
Details: not given
Summary of the method: (§4)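 HEK-Blue cells expressing human or mouse TLR4, 2.5 × 10⁴/well in DMEM with 10% FBS, pyruvate, glutamine and antibiotics. Graded doses from 20 mM DMSO stocks, final DMSO 0.05%. Supernatants harvested after 20–24 h; SEAP read by colorimetric substrate at 630 nm. EC50 taken as the concentration giving 50% of maximal activation. LPS 100 ng/mL served as positive control.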

SMILES | EC50 [nM]
Cn1c2ccc(-c3ccc4ccccc4c3)cc2c2nc(SCC(=O)NC3CCCCC3)n(-c3ccccc3)c(=O)c21 | 920
Cn1c2c(c3nc(SCC(=O)NC4CCCCC4)n(-c4ccccc4)c(=O)c31)CCCCC2 | > 10000
Cn1c2ccc(-c3ccccc3)cc2c2nc(SCC(=O)NC3CCCCC3)n(-c3ccccc3)c(=O)c21 | 430
Cn1c2ccccc2c2nc(SCC(=O)NC3CCCCC3)n(-c3ccccc3)c(=O)c21 | 8260

Molecular target: T3, Toll-like receptor 4 (Mus musculus, UniProt Q9QUK6)
T3 sequence (Q9QUK6 whole entry): T2 sequence (whole entry)
Test: Agonist activity at mouse TLR4 expressed in HEK293 blue cells assessed as induction of NF-kappaB activation-mediated SEAP production after 20 to 24 hrs by colorimetric assay
Type: cell-based
Details: not given
Summary of the method: as §4

SMILES | EC50 [nM]
Cn1c2ccc(-c3ccc4ccccc4c3)cc2c2nc(SCC(=O)NC3CCCCC3)n(-c3ccccc3)c(=O)c21 | 2010
Cn1c2c(c3nc(SCC(=O)NC4CCCCC4)n(-c4ccccc4)c(=O)c31)CCCCC2 | 8800
Cn1c2ccc(-c3ccccc3)cc2c2nc(SCC(=O)NC3CCCCC3)n(-c3ccccc3)c(=O)c21 | 820
Cn1c2ccccc2c2nc(SCC(=O)NC3CCCCC3)n(-c3ccccc3)c(=O)c21 | 3170
